Sampled rows, rich in hits. Any-hit rate of the full collection: about 3.3%.
XiGFP reactiv = X-chromosome reactivation activator; XiGFP mouse fibroblasts, % GFP-positive cells imaging, 3 d; cells co-treated with 5-aza-dC sensitizer; scaled so ellipticine positive control = 100%; activation, % at 7.58 µM; 0.055% of 360,000 active; AID 743238;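 active = mean normalized replicate activation at least 10% and every replicate at or above 10%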;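 note: 0% = median of on-plate neutral control wells and 100% = ellipticine 6 µM median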
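Material: XiGFP fibroblasts, SV40-immortalized. Buffer or medium: DMEM plus 5-aza-dC sensitizer. Compound: single concentration per compound, delivered by pin transfer. Times: 3 days compound exposure. Controls: ellipticine 6 µM.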
FGF22 binding = binders of recombinant human FGF22 by thermal shift | Q9HCT0 | SYPRO orange fluorescence; percent of sucrose octasulfate shift, DMSO zero | activity (Tm shift, normalised), % at 9.99 µM | 1.5% of 340,000 active | AID 651658;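 active = mean Tm shift, scaled 0 neutral to 100 positive control, at about 1.3% or above, every replicate too, limit read from the data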
PglD DTNB = PglD (C. jejuni) enzyme inhibition; purified PglD enzyme, DTNB colorimetric CoA detection; AID 602405; inhibition, % at 12.5 µM; 0.098% of 360,000 active; in the data active = inhibition above about 16%, passing the limit was not always enough
DENV2 CPE = DENV2-induced cell death inhibition | 1.7% of 350,000 active | CPE inhibition, % at 9.99 µM | DENV2-infected cells, cytopathic effect rescue, plate reader; in the data active = CPE inhibition above about 20%, passing the limit was not always enough; tested in BHK-21 cells;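 note: 0% = median of neutral control wells and 100% = median of positive control wells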
E-selectin induc = induces E-selectin expression in human endothelial cells. 0.37% of 260,000 active. P16581. HUVEC E-selectin immunofluorescence imaging; normalized: neutral wells 0, TNF-alpha wells 100. activation, % at 7.58 µM;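 active = mean E-selectin-positive cell signal at least 10% of the positive control, reached in at least 60% of replicates, without over 20% cell loss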
Target sequence (P16581 whole entry, looked up): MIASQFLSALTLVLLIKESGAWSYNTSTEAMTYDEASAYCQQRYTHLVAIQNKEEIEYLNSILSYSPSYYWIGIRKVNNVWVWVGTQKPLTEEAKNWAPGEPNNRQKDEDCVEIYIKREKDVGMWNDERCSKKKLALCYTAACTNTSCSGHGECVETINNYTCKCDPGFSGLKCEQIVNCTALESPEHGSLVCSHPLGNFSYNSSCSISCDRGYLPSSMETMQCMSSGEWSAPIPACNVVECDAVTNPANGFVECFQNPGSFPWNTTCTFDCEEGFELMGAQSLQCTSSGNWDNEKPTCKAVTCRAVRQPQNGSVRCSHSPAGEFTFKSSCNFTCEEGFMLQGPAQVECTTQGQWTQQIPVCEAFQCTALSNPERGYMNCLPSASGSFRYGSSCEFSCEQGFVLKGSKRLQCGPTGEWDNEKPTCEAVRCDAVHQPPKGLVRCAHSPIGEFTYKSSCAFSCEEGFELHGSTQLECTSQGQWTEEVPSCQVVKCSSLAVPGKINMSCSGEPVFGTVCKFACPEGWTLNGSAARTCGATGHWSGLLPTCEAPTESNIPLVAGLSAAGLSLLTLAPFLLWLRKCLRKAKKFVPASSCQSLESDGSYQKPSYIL
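Assay system: HUVEC primary endothelial cells. Input: 3,000 HUVEC seeded per well. Doses: one compound dose added by pin transfer. Read-out basis: % PE-positive cells. Benchmarks: TNF-alpha high, DMSO low. Detection: immunofluorescence imaging. Buffer or medium: EGM-2, gelatin.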
Statin myotox sup = protects C2C12 myotubes from simvastatin toxicity; ATP luminescence, 48 h; scaled: DMSO 0, geranylgeraniol control 100; rescue of ATP level, % at 7.49 µM; 0.78% of 330,000 active;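 active = mean ATP rescue above about 67%, or every replicate alone reaching that limit, limit read from the data, passing the limit was not always enough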;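 note: myotubes were challenged with 10 µM simvastatin during compound exposure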
An asterisk follows results filed as active; ? = inconclusive; / = no result given.

SMILES	XiGFP reactiv	FGF22 binding	PglD DTNB	DENV2 CPE	E-selectin induc	Statin myotox sup
O=C1[C@H](Cc2ccc(C(F)(F)F)cc2)CCn2nncc2COC[C@H]2CCCCN12	0	/	/	/	/	/
CCCC(=O)Nc1ccc2c(c1)OC[C@@H](C)N(C(=O)c1ccccn1)C[C@@H](C)[C@@H](OC)CN(C)C2=O	0	0	-3	21*	0	6
Nc1[nH]c(C(=O)c2ccccc2)c(-c2ccc(Cl)cc2)c1C(=O)c1c[nH]c2ccccc12	0	0	/	28*	0	/
CCCNC(=O)C[C@@H]1CC[C@H]2[C@@H](COC[C@H](O)CN2C(=O)Nc2ccccc2OC)O1	0	0	-3	9	0	5
C[C@@H]1CCCCO[C@@H](CN(C)S(C)(=O)=O)[C@H](C)CN([C@H](C)CO)C(=O)c2cc(NC(=O)Nc3ccccc3)ccc2O1	1	0	0	-11	0	/
O=C(C[C@@H]1C[C@@H]2c3cc(NC(=O)Nc4ccc(C(F)(F)F)cc4)ccc3O[C@@H]2[C@H](CO)O1)NC1CCCCC1	0	0	2	10	1	2
C[C@H](CO)N1C[C@H](C)[C@@H](CN(C)C(=O)CC2CC2)Oc2cc(C3=CCCC3)ccc2S1(=O)=O	-1	0	4	2	0	-1
COc1ccc(OC)c(C2=NOC(C(=O)Nc3cccnc3)C2)c1 (stereo not given)	/	/	3	/	/	8
N/C(=N\OC(=O)c1ccco1)c1ccccn1	0	43*	4	4	0	-5
Cc1cc(=O)n(C)c2ccccc12	0	43*	/	-2	5	/
C[C@@H]1CN([C@H](C)CO)C(=O)c2c(c3ccccc3n2C)-c2ccccc2CO[C@H]1CN(C)C(=O)c1ccccc1	0	0	2	-2	0	53
O=Cc1ccccc1-n1cncn1	0	0	/	-23	0	5
C[C@H]1CN([C@@H](C)CO)C(=O)Cc2cc(NC(=O)Nc3ccc(C(F)(F)F)cc3)ccc2O[C@@H]1CN(C)C(=O)Nc1ccc(F)cc1	-1	0	0	-2	0	3
CSc1ccc(S(=O)(=O)Nc2ccc(OCC(=O)N3CCOCC3)cc2)cc1	0	43*	/	-1	0	/
O=[N+]([O-])c1cccc(-c2c(-c3ccccc3)ncc3ccc(F)cc23)c1	0	0	4	19	0	121*
COCC(=O)N1CCCCN2[C@H](C1)[C@H](c1ccc(C#Cc3ccccc3)cc1)[C@@H]2CO	0	0	-1	40*	0	21
Cc1ccc(C)c(NC(=O)C2CC=CCC2C(=O)O)c1 (stereo not given)	/	/	-1	/	/	-4
CNC[C@H]1Oc2ncc(-c3ccccc3C)cc2C(=O)N([C@@H](C)CO)C[C@H]1C	0	0	-1	13	0	-3
Cc1cccc(N2CCN(C(=S)c3ccccc3)CC2)c1	0	44*	-10	12	/	/
O=C(CS(=O)(=O)c1ccccc1)N1CCN(c2ccccc2)CC1	0	/	-4	103*	0	-9
COc1cc(/C=C2\CCc3c2nc2ccccc2c3C(=O)O)cc(OC)c1OC	0	0	0	-1	/	20
COc1ccc(CN(C)C[C@H]2Oc3ccc(NC(=O)CCC(F)(F)F)cc3CC(=O)N([C@H](C)CO)C[C@@H]2C)cc1	0	0	11	5	1	22
C[C@H](CO)N1C[C@H](C)[C@H](CN(C)Cc2ccc(Oc3ccccc3)cc2)Oc2ccc(NC(=O)Cn3cnnn3)cc2CC1=O	-1	0	3	18	20	44
COc1cc(CCC(=O)OCc2nnc(-c3ccccc3)o2)cc(OC)c1OC	/	/	-5	/	/	104*
O=C(C[C@@H]1C=C[C@@H](NS(=O)(=O)c2cccc(F)c2)[C@H](CO)O1)NCc1ccc2c(c1)OCO2	0	0	-2	6	1	1
SMILES	XiGFP reactiv	FGF22 binding	PglD DTNB	DENV2 CPE	E-selectin induc	Statin myotox sup
COCC#Cc1ccc2c(c1)O[C@@H](CN(C)C(=O)Nc1ccccc1F)[C@H](C)CN([C@@H](C)CO)S2(=O)=O	0	0	4	90*	0	-1
C[C@H](CO)N1C[C@H](C)[C@H](CN(C)C(=O)Nc2cccc3ccccc23)Oc2c(NS(=O)(=O)c3ccccc3)cccc2C1=O	0	0	11	/	0	-32
CCOc1ccc(-n2c(SCC(=O)Nc3ccc4c(c3)OCO4)nc3ccccc3c2=O)cc1	/	/	-6	/	/	/
COc1ccc(NC(=O)N(C)C[C@H]2OCCCC[C@@H](C)Oc3ccc(NS(C)(=O)=O)cc3C(=O)N([C@H](C)CO)C[C@H]2C)cc1	0	0	-5	95*	0	/
O=C(N[C@@H]1C=C[C@H](CC(=O)N2CCOCC2)O[C@H]1CO)c1cccc(F)c1	0	0	1	?	0	-4
C[C@H](O)C#Cc1ccc([C@H]2[C@@H](CO)N3CCCCN(C(=O)c4ccc(F)cc4)C[C@@H]23)cc1	0	0	0	33*	-1	/
CCOC(=O)N1CCN(C(=O)CNCc2cccs2)CC1	/	/	-7	/	/	93*
Cc1ccc(S(=O)(=O)N(C)C[C@H]2Oc3ccc(NC(=O)CCC(F)(F)F)cc3C(=O)N([C@H](C)CO)C[C@@H]2C)cc1	0	0	3	29*	0	-18
COc1ccc(S(=O)(=O)Nc2cccc3c2O[C@@H](CN(C)C(=O)Nc2ccc(F)cc2)[C@H](C)CN([C@@H](C)CO)C3=O)cc1	-1	0	-1	-7	0	24
O=c1[nH]c(Nc2ccc(F)cc2)cc2ccccc12	/	/	32*	/	/	45
Nc1ncnc2c(C3OC(CO)C(O)C3O)scc12 (stereo not given)	1	43*	/	2	2	/
CN(C)CC#Cc1ccc([C@@H]2[C@H](CO)N3CCCCN(S(=O)(=O)c4ccccc4F)C[C@@H]23)cc1	0	0	1	9	0	/
COc1ccc(CN(C)C[C@H]2Oc3ccc(NS(=O)(=O)c4ccc(F)cc4)cc3CC(=O)N([C@H](C)CO)C[C@H]2C)cc1	0	0	-1	-9	0	69*
CO[C@@H]1CN(C)C(=O)c2cc(NC(=O)NC(C)C)ccc2OC[C@@H](C)N(Cc2cncnc2)C[C@@H]1C	0	/	8	/	0	-9
C/C(=C\C(=O)C(F)(F)F)Nc1cc(C)cc(C)c1	/	/	-2	/	/	139*
CCOC(=O)C1CCN(C(=O)c2c(-c3ccccc3)noc2C)CC1	0	43*	/	2	4	/
C[C@@H]1CN([C@@H](C)CO)C(=O)c2cc(NC(=O)C3CCCCC3)ccc2O[C@@H](C)CCCCO[C@@H]1CN(C)Cc1ccc(C(F)(F)F)cc1	0	0	0	0	0	/
CCOC(=O)[C@]12CCCC=C1N(Cc1ccccc1)C(=O)[C@H](CC(=O)NCc1cccs1)C2	/	0	/	55*	2	/
COCC#Cc1ccc([C@@H]2[C@@H](CO)N3C(=O)CN(C(=O)Nc4ccc(F)cc4)C[C@H]23)cc1	0	/	/	11	0	/
COc1cc(CCC(=O)OCC(=O)Nc2ccccc2C#N)cc(OC)c1OC	0	0	/	/	458*	5

Assay outcomes: PubChem, Broad Institute
